Assay results published in PubChem BioAssay AID588321 (Southern Research Specialized Biocontainment Screening …, 2011).
pIC50: −log10 of the molar value. The source made the active and inactive calls.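 How the source made its calls: active means phage lysis blocked by at least 50% at any tested concentration; inactive means the rest.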

Columns and labels:
[1] = protection of UTI89 from K1F phage lysis – E. coli UTI89, set 5, capsule biogenesis inhibitor project, confirmation (AID 588321); conditions: E. coli UTI89 K1F phage lysis inhibition, OD600; for CC50: measured here: cytotoxicity; for inhibition of phage lysis: at 100 µM (top of the series)
Summary of the method: (§1)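 Test system: Uropathogenic E. coli UTI89 (K1 capsule) and kpsM mutant cultures; reagent: K1F phage infection; times: 1.25 h pre-incubation, 3 h after phage, 37 °C; signal: absorbance at 600 nm (OD600); read-out basis: lysis from OD600 3 h after phage; benchmarks: kpsM mutant resisting phage lysis; repeats: quadruplicate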

[2] = test system: E. coli UTI89 K1F phage lysis inhibition, OD600; test: as above
Summary of the method: as §1

Row | pIC50 [2] | Compound | CC50 [1] [µM] | inhibition of phage lysis [1]
1 | 4.25 | CCOc1ccc(-c2cc(NC(=O)c3ccc(OC)c(OC)c3)c(C(=O)O)s2)cc1 | 82.8 | 
2 |  | Cc1c(C(=O)Nc2cc(-c3ccccc3)sc2C(=O)O)oc2ccccc12 | 48.7 | 5.2% (inactive)
3 | 5.99 | O=C(Nc1ccncc1)c1ccc2ncsc2c1 |  | 
4 |  | O=C(Nc1cc(-c2ccccc2)sc1C(=O)O)c1cc2ccccc2o1 |  | 10.4% (inactive)
5 |  | CCOc1ccc(-c2cc(NC(=O)c3c(F)cccc3F)c(C(=O)OC)s2)cc1 | > 300 | 14.9% (inactive)
6 |  | O=C(O)c1sc(-c2ccccc2)cc1NC(=O)C1CCCC1 |  | 15.2% (inactive)
7 |  | O=C(Nc1cc(-c2ccccc2)sc1C(=O)O)c1ccc(Cl)s1 | 71.5 | 10.1% (inactive)
8 | 4.08 | O=C(Nc1cc(-c2ccccc2)sc1C(=O)O)c1cccc(Cl)c1 | 52.6 | 
9 |  | O=C(Nc1cc(-c2ccccc2)sc1C(=O)O)c1cc(Cl)c2c(c1)OCCO2 |  | 6% (inactive)
10 |  | Cc1onc(-c2ccccc2)c1C(=O)Nc1cc(-c2ccccc2)sc1C(=O)O | 52.6 | 3.71% (inactive)
11 |  | Cc1ccc(C(=O)Nc2cc(-c3ccccc3)sc2C(=O)O)s1 | 63.6 | 
12 | 4.23 | O=C(Nc1cc(-c2ccccc2)sc1C(=O)O)c1ccc(Br)o1 | 104 | 
13 | 4.37 | O=C(Nc1cc(-c2ccccc2)sc1C(=O)O)c1ccc2c(c1)OCCO2 | 82.1 | 
14 |  | O=C(O)c1sc(-c2ccccc2)cc1NC(=O)C1CCCCC1 |  | 16.1% (inactive)
15 | 4.08 | O=C(Nc1cc(-c2ccccc2)sc1C(=O)O)c1cccs1 | 89.3 | 
16 | 4.34 | CCOc1ccc(-c2cc(NC(=O)c3cccc(Cl)c3)c(C(=O)O)s2)cc1 | 83.9 | 
17 |  | COC(=O)c1sc(-c2ccccc2)cc1NC(=O)c1c(F)cccc1F | 10.4 | 29.8% (inactive)
18 |  | O=C(Nc1cc(-c2ccccc2)sc1C(=O)O)c1cccc(F)c1 | 76.9 | 18.7% (inactive)
